Laboratory results: ChEMBL document CHEMBL5034013, “Discovery of VNRX-7145 (VNRX-5236 Etzadroxil): An Orally Bioavailable β-Lactamase Inhibitor for Enterobacterales Expressing Ambler Class A, C, and D Enzymes” (J Med Chem, 2021)
Values belong to the molecule of their own block, whether it stands above or below them.

Tests used:
[1] = Oral bioavailability in monkey at 10 mg/kg administered as cassette dose measured by UPLC-MS/MS analysis; type: ADME, organism-based, Macaca mulatta; conditions: rhesus monkey, in vivo
Summary of the method: (§1)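 Ester prodrugs are dosed orally. F is the percent absolute oral bioavailability of the parent boronate, corrected for the molecular-weight difference between prodrug and parent.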

[2] = Oral bioavailability in mouse at 5 mg/kg administered as cassette dose measured by UPLC-MS/MS analysis; type: ADME, organism-based; conditions: in vivo; summary of the method: as §1
[3] = Oral bioavailability in dog at 10 mg/kg administered as cassette dose measured by UPLC-MS/MS analysis; type: ADME, organism-based, Canis lupus familiaris; conditions: in vivo; summary of the method: as §1
[4] = Oral bioavailability in rat at 10 mg/kg administered as cassette dose measured by UPLC-MS/MS; type: ADME, organism-based; conditions: in vivo, 10 mg/kg, in the assay text read “measured” for “administered as cassette dose measured”
Summary of the method: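 Ester prodrugs are given to rats by oral gavage, some as a cassette with another ester. F is the percent absolute oral bioavailability of the parent, corrected for the MW difference between prodrug and parent.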

Escherichia coli [5] = experiment: Antibacterial activity against Escherichia coli expressing AmpC/SHV-12/CTX-M-15/TEM-1 assessed as concentration required to restore ceftibuten activity incubated for 16 to 20 hrs in presence of 1 ug/ml ceftibuten by broth microdilution method; type: functional; conditions: time 16-20 hrs
Escherichia coli [6] = experiment: Antibacterial activity against Escherichia coli expressing CTX-M-15/TEM-1 assessed as concentration required to restore ceftibuten activity incubated for 16 to 20 hrs in presence of 1 ug/ml ceftibuten by broth microdilution method; type: functional; conditions: time 16-20 hrs
Escherichia coli [7] = experiment: Antibacterial activity against Escherichia coli expressing CTX-M-2 assessed as concentration required to restore ceftibuten activity incubated for 16 to 20 hrs in presence of 1 ug/ml ceftibuten by broth microdilution method; type: functional; conditions: time 16-20 hrs
Escherichia coli [8] = experiment: Antibacterial activity against Escherichia coli 664507 expressing OXA-48 assessed as concentration required to restore ceftibuten activity incubated for 16 to 20 hrs in presence of 1 ug/ml ceftibuten by broth microdilution method; type: functional; conditions: time 16-20 hrs
Summary of the method: (§2)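 Tested against a 25-strain challenge panel of clinical E. coli and K. pneumoniae isolates carrying ESBL (n = 5), KPC (n = 11), class C (n = 4) or OXA-48 (n = 5) β-lactamases. Ceftibuten was held at 1 μg/mL while the BLI concentration varied. The read-out was the BLI concentration that rescued ceftibuten activity.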

Escherichia coli [9] = experiment: Antibacterial activity against Escherichia coli 664520 expressing OXA-48 assessed as concentration required to restore ceftibuten activity incubated for 16 to 20 hrs in presence of 1 ug/ml ceftibuten by broth microdilution method; type: functional; conditions: time 16-20 hrs; summary of the method: as §2
Klebsiella pneumoniae [10] = experiment: Antibacterial activity against Klebsiella pneumonia 217917 expressing CMY-2/TEM-1 assessed as concentration required to restore ceftibuten activity incubated for 16 to 20 hrs in presence of 1 ug/ml ceftibuten by broth microdilution method; type: functional; conditions: time 16-20 hrs; summary of the method: as §2
Klebsiella pneumoniae [11] = experiment: Antibacterial activity against Klebsiella pneumoniae 196477 expressing AmpC/CMY-2/TEM-1/CTX-M-15 assessed as concentration required to restore ceftibuten activity incubated for 16 to 20 hrs in presence of 1 ug/ml ceftibuten by broth microdilution method; type: functional; conditions: time 16-20 hrs
[12] = Inhibition of bacterial beta-lactamase KPC-2 using imipenem as substrate preincubated for 15 mins followed by substrate addition and measured after 10 mins by spectrophotometric analysis; design: species or system Bacteria
Summary of the method: (§3)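 IC50 is the mean of duplicate runs on separate days. A run was repeated automatically if it differed by more than 20% from the previous result.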

Klebsiella pneumoniae [13] = experiment: Antibacterial activity against Klebsiella pneumoniae expressing SHV-12/TEM-1 assessed as concentration required to restore ceftibuten activity incubated for 16 to 20 hrs in presence of 1 ug/ml ceftibuten by broth microdilution method; type: functional; conditions: time 16-20 hrs
Klebsiella pneumoniae [14] = experiment: Antibacterial activity against Klebsiella pneumoniae expressing OXA-48 assessed as concentration required to restore ceftibuten activity incubated for 16 to 20 hrs in presence of 1 ug/ml ceftibuten by broth microdilution method; type: functional; conditions: time 16-20 hrs
Klebsiella pneumoniae [15] = experiment: Antibacterial activity against Klebsiella pneumonia DOV expressing OXA-48 assessed as concentration required to restore ceftibuten activity incubated for 16 to 20 hrs in presence of 1 ug/ml ceftibuten by broth microdilution method; type: functional; conditions: time 16-20 hrs; summary of the method: as §2
Klebsiella pneumoniae [16] = experiment: Antibacterial activity against Klebsiella pneumonia SI-C05 expressing OXA-48 assessed as concentration required to restore ceftibuten activity incubated for 16 to 20 hrs in presence of 1 ug/ml ceftibuten by broth microdilution method; type: functional; conditions: time 16-20 hrs; summary of the method: as §2
Escherichia coli [17] = experiment: Antibacterial activity against Escherichia coli 849121 expressing KPC assessed as concentration required to restore ceftibuten activity incubated for 16 to 20 hrs in presence of 1 ug/ml ceftibuten by broth microdilution method; type: functional; conditions: time 16-20 hrs
Klebsiella pneumoniae [18] = experiment: Antibacterial activity against Klebsiella pneumoniae expressing SHV-12/TEM-1/KPC-2/AmpC assessed as concentration required to restore ceftibuten activity incubated for 16 to 20 hrs in presence of 1 ug/ml ceftibuten by broth microdilution method; type: functional; conditions: time 16-20 hrs
Klebsiella pneumoniae [19] = experiment: Antibacterial activity against Klebsiella pneumoniae expressing KPC-3/TEM-1/AmpC assessed as concentration required to restore ceftibuten activity incubated for 16 to 20 hrs in presence of 1 ug/ml ceftibuten by broth microdilution method; type: functional; conditions: time 16-20 hrs
Klebsiella pneumoniae [20] = experiment: Antibacterial activity against Klebsiella pneumoniae 845661 expressing KPC assessed as concentration required to restore ceftibuten activity incubated for 16 to 20 hrs in presence of 1 ug/ml ceftibuten by broth microdilution method; type: functional; conditions: time 16-20 hrs
Escherichia coli [21] = experiment: Antibacterial activity against Escherichia coli SI-P026TC expressing CMY-2/TEM-1 assessed as concentration required to restore ceftibuten activity incubated for 16 to 20 hrs in presence of 1 ug/ml ceftibuten by broth microdilution method; type: functional; conditions: time 16-20 hrs
Klebsiella pneumoniae [22] = experiment: Antibacterial activity against Klebsiella pneumoniae expressing TEM-1/SHV-12 assessed as concentration required to restore ceftibuten activity incubated for 16 to 20 hrs in presence of 1 ug/ml ceftibuten by broth microdilution method; type: functional; conditions: time 16-20 hrs
Klebsiella pneumoniae [23] = experiment: Antibacterial activity against Klebsiella pneumoniae expressing SHV-1/TEM-1/KPC-2 assessed as concentration required to restore ceftibuten activity incubated for 16 to 20 hrs in presence of 1 ug/ml ceftibuten by broth microdilution method; type: functional; conditions: time 16-20 hrs
[24] = Inhibition of bacterial beta-lactamase OXA-48 using nitrocefin as substrate preincubated for 15 mins followed by substrate addition and measured after 10 mins by spectrophotometric analysis; design: species or system Bacteria; summary of the method: as §3
Escherichia coli [25] = experiment: Antibacterial activity against Escherichia coli J53 expressing SHV-5/TEM-1/AmpC assessed as concentration required to restore ceftibuten activity incubated for 16 to 20 hrs in presence of 1 ug/ml ceftibuten by broth microdilution method; type: functional; conditions: time 16-20 hrs
[26] = Inhibition of bacterial beta-lactamase AmpC using nitrocefin as substrate preincubated for 15 mins followed by substrate addition and measured after 10 mins by spectrophotometric analysis; design: species or system Bacteria; summary of the method: as §3
Escherichia coli [27] = experiment: Antibacterial activity against Escherichia coli 786978 expressing KPC assessed as concentration required to restore ceftibuten activity incubated for 16 to 20 hrs in presence of 1 ug/ml ceftibuten by broth microdilution method; type: functional; conditions: time 16-20 hrs
[28] = Inhibition of bacterial beta-lactamase SHV-5 using cefotaxime as substrate preincubated for 15 mins followed by substrate addition and measured after 10 mins by spectrophotometric analysis; design: species or system Bacteria; summary of the method: as §3
Klebsiella pneumoniae [29] = experiment: Antibacterial activity against Klebsiella pneumoniae 845670 expressing KPC assessed as concentration required to restore ceftibuten activity incubated for 16 to 20 hrs in presence of 1 ug/ml ceftibuten by broth microdilution method; type: functional; conditions: time 16-20 hrs
Klebsiella pneumoniae [30] = experiment: Antibacterial activity against Klebsiella pneumoniae 156309 expressing SHV-11/TEM-1/KPC-2 assessed as concentration required to restore ceftibuten activity incubated for 16 to 20 hrs in presence of 1 ug/ml ceftibuten by broth microdilution method; type: functional; conditions: time 16-20 hrs
Klebsiella pneumoniae [31] = experiment: Antibacterial activity against Klebsiella pneumoniae expressing SHV-11/TEM-1/KPC-3 assessed as concentration required to restore ceftibuten activity incubated for 16 to 20 hrs in presence of 1 ug/ml ceftibuten by broth microdilution method; type: functional; conditions: time 16-20 hrs
Klebsiella pneumoniae [32] = experiment: Antibacterial activity against Klebsiella pneumoniae expressing SHV-5/KPC-2/TEM-1 assessed as concentration required to restore ceftibuten activity incubated for 16 to 20 hrs in presence of 1 ug/ml ceftibuten by broth microdilution method; type: functional; conditions: time 16-20 hrs
Escherichia coli [33] = experiment: Antibacterial activity against Escherichia coli expressing TEM-1/SHV-12 assessed as concentration required to restore ceftibuten activity incubated for 16 to 20 hrs in presence of 1 ug/ml ceftibuten by broth microdilution method; type: functional; conditions: time 16-20 hrs

bioavailability [1]: 52% | bioavailability [2]: 42% | bioavailability [3]: 42% | bioavailability [4]: 99%
Compound: CCC(=O)N[C@H]1Cc2cccc(C(=O)OCOC(=O)C(C)(C)C)c2OB1O

Compound: CC(=O)CCC(=O)N[C@H]1Cc2cccc(C(=O)O)c2OB1O
Activity (Escherichia coli [5]): 0.016 µg/mL | Activity (Escherichia coli [6]): 0.12 µg/mL | Activity (Escherichia coli [7]): <=0.002 ug ml-1 | Activity (Escherichia coli [8]): 0.06 µg/mL | Activity (Escherichia coli [9]): 4 µg/mL | Activity (Klebsiella pneumoniae [10]): 0.12 µg/mL | Activity (Klebsiella pneumoniae [11]): 0.06 µg/mL | IC50 [12]: 0.116 µM | Activity (Klebsiella pneumoniae [13]): 0.06 µg/mL | Activity (Klebsiella pneumoniae [14]): 4 µg/mL | Activity (Klebsiella pneumoniae [15]): 0.06 µg/mL | Activity (Klebsiella pneumoniae [16]): 0.06 µg/mL | Activity (Escherichia coli [17]): <=0.002 ug ml-1 | Activity (Klebsiella pneumoniae [18]): 0.5 µg/mL | Activity (Klebsiella pneumoniae [19]): 0.5 µg/mL | Activity (Klebsiella pneumoniae [20]): 4 µg/mL | Activity (Escherichia coli [21]): 0.5 µg/mL | Activity (Klebsiella pneumoniae [22]): 0.016 µg/mL | Activity (Klebsiella pneumoniae [23]): 4 µg/mL | IC50 [24]: 1.45 µM | Activity (Escherichia coli [25]): 0.03 µg/mL | IC50 [26]: 0.008 µM | Activity (Escherichia coli [27]): 1 µg/mL | IC50 [28]: 0.025 µM | Activity (Klebsiella pneumoniae [29]): <=0.002 ug ml-1 | Activity (Klebsiella pneumoniae [30]): 2 µg/mL | Activity (Klebsiella pneumoniae [31]): 0.25 µg/mL | Activity (Klebsiella pneumoniae [32]): <=0.002 ug ml-1 | Activity (Escherichia coli [33]): 0.016 µg/mL
